{"source": "ChEMBL document CHEMBL4196178", "about": "“Structure-Based Drug Design of Potent Pyrazole Derivatives against Rhinovirus Replication” (J Med Chem, 2018)", "key": {"[1]": {"assay": "Cytotoxicity against human HeLa Rh cells assessed as reduction in cell viability after 3 days by MTS assay", "assay_type": "cell-based"}, "[2]": {"assay": "Selectivity index, ratio of CC50 for human HeLa Rh cells to EC50 for Rhinovirus B14 capsid infected in human HeLa Rh cells", "assay_type": "toxicity, cell-based", "details": "read-out: Ratio CC50/EC50", "procedure,_shortened": "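SI = CC₅₀/EC₅₀ for RV-B14 in HeLa Rh cells, both from the same 3-day 35 °C MTS CPE assay. CC₅₀ was obtained by light-microscope scoring of compound-treated uninfected cells, and EC₅₀ from MTS dose-response. Both values were derived by logarithmic interpolation and reported as median ± median absolute deviation.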"}, "[3]": {"biological_target": "T1, VP1 capsid protein (Human rhinovirus sp.) (UniProt Q7T664)", "T1 sequence (whole entry)": "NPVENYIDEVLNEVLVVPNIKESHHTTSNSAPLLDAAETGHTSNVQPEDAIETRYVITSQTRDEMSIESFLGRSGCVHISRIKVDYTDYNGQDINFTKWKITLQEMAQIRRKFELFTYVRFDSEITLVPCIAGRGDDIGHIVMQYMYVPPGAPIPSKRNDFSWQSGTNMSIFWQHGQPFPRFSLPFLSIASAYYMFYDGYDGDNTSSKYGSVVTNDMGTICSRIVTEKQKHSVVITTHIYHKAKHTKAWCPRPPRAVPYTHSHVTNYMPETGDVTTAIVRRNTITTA", "assay": "Inhibition of Rhinovirus B14 capsid infected in human HeLa Rh cells assessed as reduction in viral replication at 1 uM administered 2 hrs before infection measured after 8 hrs post infection by RT-qPCR analysis", "assay_type": "cell-based", "procedure,_shortened": "(§1)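 HeLa Rh cells adhered overnight, then given 1 µM compound 2 h before, at, or 2, 4 or 6 h after RV-B14 infection. Untreated infected cells served as controls. Cells lysed at 8 h post-infection, DNases heat-inactivated at 75 °C for 15 min. Intracellular viral RNA measured by SYBR one-step qRT-PCR against a gBlock standard series, reported as genome equivalents per sample.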"}, "rhinovirus B14 [4]": {"tested_on": "rhinovirus B14", "assay": "Antiviral activity against Rhinovirus B14 infected in human HeLa Rh cells assessed as reduction in viral replication at 1 uM administered at the time of infection measured after 8 hrs post infection by RT-qPCR analysis", "assay_type": "functional, organism-based", "procedure,_shortened": "as §1"}, "rhinovirus B14 [5]": {"tested_on": "rhinovirus B14", "assay": "Antiviral activity against Rhinovirus B14 infected in human HeLa Rh cells assessed as reduction in viral replication at 1 uM administered at >= 2 hrs post infection measured after 8 hrs post infection by RT-qPCR analysis", "assay_type": "functional, organism-based", "procedure,_shortened": "as §1"}, "CHO-K1 [6]": {"tested_on": "CHO-K1", "assay": "Genotoxicity in CHOK1 cells assessed as increase in micronucleated cell rates at 1 to 100 uM after 3 hrs in presence of Sprague-Dawley rat S9 fraction and cytokinesis blocking agent cytochalasin B by Giemsa-staining based assay", "assay_type": "toxicity, Cricetulus griseus", "details": "chinese hamster, s9, 3 h", "procedure,_shortened": "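CHO-K1 cells were seeded at 100,000 cells/ml and pre-incubated 24 h. S9 mix from Aroclor 1254-treated male Sprague-Dawley rat liver (1% S9, 0.5 mM G6P, 0.4 mM NADP) was added at 10%, and compound (1–100 μM) was given in duplicate for 3 h at 37 °C. Controls were medium, 1% DMSO and benzo-a-pyrene 5 µg/ml. Cells then had 21 h in 3 µg/ml cytochalasin B and Giemsa staining. Micronuclei were counted in 1000 binucleated cells per well at doses with CI% decrease <55 ± 5%, and compared by χ² test.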"}, "CHO-K1 [7]": {"tested_on": "CHO-K1", "assay": "Genotoxicity in CHOK1 cells assessed as increase in micronucleated cell rates at 1 to 100 uM after 3 hrs in absence of Sprague-Dawley rat S9 fraction and presence of cytokinesis blocking agent cytochalasin B by Giemsa-staining based assay", "assay_type": "toxicity, Cricetulus griseus", "details": "chinese hamster, cho-k1, 3 h", "procedure,_shortened": "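CHO-K1 cells were seeded at 100,000 cells/ml and pre-incubated 24 h, then exposed in duplicate to compound (1–100 μM) for 3 h at 37 °C without S9. Controls were medium, 1% DMSO and mitomycin C 0.6 µg/ml. Cells then had 21 h in 3 µg/ml cytochalasin B, followed by methanol fixation and 10% Giemsa. Micronuclei were counted in 1000 binucleated cells per well, restricted to doses with CI% decrease <55 ± 5%, and compared by χ² test.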"}}, "note": "Calls of active or inactive are those of the source. No cut-off for these calls is given here.", "data": [{"smiles": "Cn1cc(-c2ccc(C[C@@H](O)c3ccc(-n4cccn4)cc3)c([N+](=O)[O-])c2)cn1", "values": [{"measurement": "CC50 at 72 h", "setting": "[1]", "value": "> 342", "unit": "µM"}, {"measurement": "selectivity ratio", "setting": "[2]", "value": "> 136"}]}, {"smiles": "Cn1cc(-c2ccc(C[C@H](O)c3ccc(-n4cccn4)cc3)c([N+](=O)[O-])c2)cn1", "values": [{"measurement": "CC50 at 72 h", "setting": "[1]", "value": "> 342", "unit": "µM"}, {"measurement": "selectivity ratio", "setting": "[2]", "value": "> 9770"}, {"measurement": "inhibition", "setting": "[3]", "value": "Active"}, {"measurement": "Activity", "setting": "rhinovirus B14 [4]", "value": "Active"}, {"measurement": "Activity", "setting": "rhinovirus B14 [5]", "value": "inactive"}, {"measurement": "Activity", "setting": "CHO-K1 [6]", "value": "Non-Toxic"}, {"measurement": "Activity", "setting": "CHO-K1 [7]", "value": "Non-Toxic"}]}, {"smiles": "Cn1cc(-c2ccc(C[C@H](O)c3ccc(-n4cncn4)cc3)c([N+](=O)[O-])c2)cn1", "values": [{"measurement": "CC50 at 72 h", "setting": "[1]", "value": "> 342", "unit": "µM"}, {"measurement": "selectivity ratio", "setting": "[2]", "value": "> 5700"}, {"measurement": "inhibition", "setting": "[3]", "value": "Active"}, {"measurement": "Activity", "setting": "rhinovirus B14 [4]", "value": "Active"}, {"measurement": "Activity", "setting": "rhinovirus B14 [5]", "value": "inactive"}, {"measurement": "Activity", "setting": "CHO-K1 [6]", "value": "Non-Toxic"}, {"measurement": "Activity", "setting": "CHO-K1 [7]", "value": "Non-Toxic"}]}, {"smiles": "Cn1cc(-c2ccc(C[C@@H](O)c3ccc(-n4cncn4)cc3)c([N+](=O)[O-])c2)cn1", "values": [{"measurement": "CC50 at 72 h", "setting": "[1]", "value": "> 342", "unit": "µM"}]}, {"smiles": "O=[N+]([O-])c1cc(-c2cncs2)ccc1CC(O)c1ccc(-n2cncn2)cc1", "note": "(racemic)", "values": [{"measurement": "CC50 at 72 h", "setting": "[1]", "value": 44, "unit": "µM"}, {"measurement": "selectivity ratio", "setting": "[2]", "value": 110}]}, {"smiles": "COC(=O)c1ccc(CC(O)c2ccc(-c3ccncc3)cc2)c([N+](=O)[O-])c1", "note": "(racemic)", "values": [{"measurement": "CC50 at 72 h", "setting": "[1]", "value": "> 264", "unit": "µM"}, {"measurement": "selectivity ratio", "setting": "[2]", "value": "> 41"}]}, {"smiles": "Cn1nc(C(F)(F)F)cc1-c1ccc(CC(O)c2ccc(-n3cncn3)cc2)c([N+](=O)[O-])c1", "note": "(racemic)", "values": [{"measurement": "CC50 at 72 h", "setting": "[1]", "value": 21, "unit": "µM"}]}, {"smiles": "Cn1nc(C(F)(F)F)cc1-c1ccc(CC(O)c2ccc(-n3cccn3)cc2)c([N+](=O)[O-])c1", "note": "(racemic)", "values": [{"measurement": "CC50 at 72 h", "setting": "[1]", "value": 14, "unit": "µM"}, {"measurement": "selectivity ratio", "setting": "[2]", "value": 29}]}, {"smiles": "O=[N+]([O-])c1cc(-c2ccco2)ccc1CC(O)c1ccc(-c2ccncc2)cc1", "note": "(racemic)", "values": [{"measurement": "CC50 at 72 h", "setting": "[1]", "value": "> 86", "unit": "µM"}, {"measurement": "selectivity ratio", "setting": "[2]", "value": "> 72"}]}, {"smiles": "O=[N+]([O-])c1cc(Cl)ccc1CC(O)c1ccc(-n2cccn2)cc1", "note": "(racemic)", "values": [{"measurement": "CC50 at 72 h", "setting": "[1]", "value": "> 100", "unit": "µM"}, {"measurement": "selectivity ratio", "setting": "[2]", "value": "> 781"}]}]}
